Measurements from ChEMBL document CHEMBL4020721 (Eur J Med Chem, 2017).

Key:
[1] = biological target: CYP2C19 (Homo sapiens, UniProt P33261); experiment: Reversible inhibition of CYP2C19 in human liver microsomes at 10 uM after 20 mins in presence of NADPH by LC-MS/MS analysis; format: ADME; conditions: liver microsomes
[2] = tested on: SNU-5; experiment: Growth inhibition of human SNU5 cells after 72 hrs by CCK-8 assay; format: functional, cell-based; conditions: snu-5
[3] = Intrinsic clearance in human liver microsomes assessed per mg protein at 1 uM preincubated for 5 mins followed by NADPH addition measured after 5 to 30 mins by LC-MS/MS analysis; format: ADME, microsome; conditions: read-out: CLH
Procedure, shortened: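 Microsomes (0.5 mg/ml) with 1 µM compound were preincubated 5 min at 37°C in 100 mM phosphate buffer pH 7.4, then started with 1 mM NADPH. Samples were taken at 0, 5, 10 and 30 min, quenched with acetonitrile/tinidazole and run by LC-MS/MS. CLint = k / microsomal protein concentration. Midazolam was the positive control.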

[4] = biological target: CYP3A4 (Homo sapiens, UniProt P08684); experiment: Reversible inhibition of CYP3A4 in human liver microsomes at 10 uM after 20 mins in presence of NADPH by LC-MS/MS analysis; format: ADME; conditions: liver microsomes
[5] = biological target: CYP2D6 (Homo sapiens, UniProt P10635); experiment: Reversible inhibition of CYP2D6 in human liver microsomes at 10 uM after 20 mins in presence of NADPH by LC-MS/MS analysis; format: ADME; conditions: liver microsomes
[6] = biological target: T1, CYP1A2 (Homo sapiens, UniProt P05177); experiment: Reversible inhibition of CYP1A2 in human liver microsomes at 10 uM after 20 mins in presence of NADPH by LC-MS/MS analysis; format: ADME
T1 sequence (P05177 whole entry): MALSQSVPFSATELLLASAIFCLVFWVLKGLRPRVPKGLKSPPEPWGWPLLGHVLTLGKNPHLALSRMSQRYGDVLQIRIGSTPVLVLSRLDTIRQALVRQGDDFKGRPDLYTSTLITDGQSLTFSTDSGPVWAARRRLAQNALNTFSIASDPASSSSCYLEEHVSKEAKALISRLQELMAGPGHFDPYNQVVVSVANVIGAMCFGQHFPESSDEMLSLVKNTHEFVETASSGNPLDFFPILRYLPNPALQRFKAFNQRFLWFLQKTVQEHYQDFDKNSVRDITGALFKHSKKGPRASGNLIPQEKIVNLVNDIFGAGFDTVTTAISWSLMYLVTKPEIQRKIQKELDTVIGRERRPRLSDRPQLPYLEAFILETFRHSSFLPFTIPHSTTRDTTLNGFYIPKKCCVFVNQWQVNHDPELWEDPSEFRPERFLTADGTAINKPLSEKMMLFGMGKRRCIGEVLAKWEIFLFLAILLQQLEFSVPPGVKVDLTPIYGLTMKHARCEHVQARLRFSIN

[7] = tested on: Rattus norvegicus; experiment: Oral bioavailability in Sprague-Dawley rat plasma at 6 mg/kg by UPLC-MS/MS analysis; format: ADME, organism-based; conditions: in vivo
Procedure, shortened: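 Male Sprague-Dawley rats (180-220 g) were fasted overnight with free access to water. Dosing was intravenous (n=2) or oral at 6 mg/kg (n=3). Heparinized blood was drawn from 0 to 1440 min. Plasma was frozen at -20°C, then precipitated with acetonitrile containing internal standard, centrifuged and analysed by UPLC-MS/MS.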

[8] = biological target: Tyrosine-protein kinase receptor UFO (Homo sapiens, UniProt P30530); experiment: Inhibition of Axl (unknown origin) using FAM-labeled peptide as substrate preincubated for 5 to 10 mins followed by substrate/ATP addition measured after 30 to 60 mins by mobility shift assay
Procedure, shortened: (§1)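 Caliper mobility-shift assay with FAM-labeled peptide substrate. Buffer: 50 mM HEPES pH 7.5, 0.0015% Brij-35, 10 mM MgCl2, 2 mM DTT, with kinase-specific enzyme levels. […] Incubation was 30-60 min at 28°C, stopped with EDTA buffer. Read-out was % conversion.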

[9] = biological target: ALK tyrosine kinase receptor (Homo sapiens, UniProt Q9UM73); experiment: Inhibition of ALK (unknown origin) using FAM-labeled peptide as substrate preincubated for 5 to 10 mins followed by substrate/ATP addition measured after 30 to 60 mins by mobility shift assay; procedure, shortened: as §1
[10] = biological target: Vascular endothelial growth factor receptor 1 (Homo sapiens, UniProt P17948); experiment: Inhibition of FLT1 (unknown origin) using FAM-labeled peptide as substrate preincubated for 5 to 10 mins followed by substrate/ATP addition measured after 30 to 60 mins by mobility shift assay; procedure, shortened: as §1
[11] = biological target: Mast/stem cell growth factor receptor Kit (Homo sapiens, UniProt P10721); experiment: Inhibition of c-Kit (unknown origin) using FAM-labeled peptide as substrate preincubated for 5 to 10 mins followed by substrate/ATP addition measured after 30 to 60 mins by mobility shift assay; procedure, shortened: as §1
[12] = biological target: Proto-oncogene tyrosine-protein kinase receptor Ret (Homo sapiens, UniProt P07949); experiment: Inhibition of RET (unknown origin) using FAM-labeled peptide as substrate preincubated for 5 to 10 mins followed by substrate/ATP addition measured after 30 to 60 mins by mobility shift assay; procedure, shortened: as §1
[13] = biological target: Epidermal growth factor receptor (Homo sapiens, UniProt P00533); experiment: Inhibition of EGFR (unknown origin) using FAM-labeled peptide as substrate preincubated for 5 to 10 mins followed by substrate/ATP addition measured after 30 to 60 mins by mobility shift assay; procedure, shortened: as §1
[14] = biological target: Proto-oncogene tyrosine-protein kinase Src (Homo sapiens, UniProt P12931); experiment: Inhibition of c-Src (unknown origin) using FAM-labeled peptide as substrate preincubated for 5 to 10 mins followed by substrate/ATP addition measured after 30 to 60 mins by mobility shift assay; procedure, shortened: as §1
[15] = biological target: Ephrin type-B receptor 2 (Homo sapiens, UniProt P29323); experiment: Inhibition of EPHB2 (unknown origin) using FAM-labeled peptide as substrate preincubated for 5 to 10 mins followed by substrate/ATP addition measured after 30 to 60 mins by mobility shift assay; procedure, shortened: as §1
[16] = tested on: SNU-5; experiment: Antitumor activity against human SNU5 cells xenografted in BALB/c athymic nude mouse assessed as tumor regression at 1 mg/kg, po administered once daily for 2 weeks; format: functional
Procedure, shortened: (§2)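 Nude BALB/c mice, 5-6 weeks old, under SPF conditions, were implanted s.c. in the right flank with 6×10^6 SNU-5 cells. Groups were sorted at 100-200 mm³, n=6, with vehicle controls. Oral dosing once daily for 2 weeks. Percent tumor regression = 100% × (treated day 0 − treated final)/treated day 0. Mean±SEM, Student's t-test.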

[17] = tested on: SNU-5; experiment: Antitumor activity against human SNU5 cells xenografted in BALB/c athymic nude mouse assessed as tumor regression at 3 mg/kg, po administered once daily for 2 weeks; format: functional; procedure, shortened: as §2
[18] = tested on: Mus musculus; experiment: Toxicity in BALB/c athymic nude mouse xenografted with human SNU5 cells assessed as body weight loss at 0.3 to 3 mg/kg, po administered once daily for 2 weeks; format: organism-based; conditions: in vivo, 336 h
Procedure, shortened: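 Female/male BALB/c nude mice (5-6 weeks, SPF). NCI-H1993 cells (7×10^6 in 140 µL) or SNU-5 cells (6×10^6 in 200 µL) injected s.c. into the right flank. Dosing started at mean tumour volume 150-250 mm³ (NCI-H1993) or 100-200 mm³ (SNU-5). Randomized, n = 7 (NCI-H1993) or 6 (SNU-5) per group. Oral dosing once daily; vehicle controls. Body weight and signs of toxicity monitored during treatment.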

Chain of Mast/stem cell growth factor receptor Kit (P10721 whole entry): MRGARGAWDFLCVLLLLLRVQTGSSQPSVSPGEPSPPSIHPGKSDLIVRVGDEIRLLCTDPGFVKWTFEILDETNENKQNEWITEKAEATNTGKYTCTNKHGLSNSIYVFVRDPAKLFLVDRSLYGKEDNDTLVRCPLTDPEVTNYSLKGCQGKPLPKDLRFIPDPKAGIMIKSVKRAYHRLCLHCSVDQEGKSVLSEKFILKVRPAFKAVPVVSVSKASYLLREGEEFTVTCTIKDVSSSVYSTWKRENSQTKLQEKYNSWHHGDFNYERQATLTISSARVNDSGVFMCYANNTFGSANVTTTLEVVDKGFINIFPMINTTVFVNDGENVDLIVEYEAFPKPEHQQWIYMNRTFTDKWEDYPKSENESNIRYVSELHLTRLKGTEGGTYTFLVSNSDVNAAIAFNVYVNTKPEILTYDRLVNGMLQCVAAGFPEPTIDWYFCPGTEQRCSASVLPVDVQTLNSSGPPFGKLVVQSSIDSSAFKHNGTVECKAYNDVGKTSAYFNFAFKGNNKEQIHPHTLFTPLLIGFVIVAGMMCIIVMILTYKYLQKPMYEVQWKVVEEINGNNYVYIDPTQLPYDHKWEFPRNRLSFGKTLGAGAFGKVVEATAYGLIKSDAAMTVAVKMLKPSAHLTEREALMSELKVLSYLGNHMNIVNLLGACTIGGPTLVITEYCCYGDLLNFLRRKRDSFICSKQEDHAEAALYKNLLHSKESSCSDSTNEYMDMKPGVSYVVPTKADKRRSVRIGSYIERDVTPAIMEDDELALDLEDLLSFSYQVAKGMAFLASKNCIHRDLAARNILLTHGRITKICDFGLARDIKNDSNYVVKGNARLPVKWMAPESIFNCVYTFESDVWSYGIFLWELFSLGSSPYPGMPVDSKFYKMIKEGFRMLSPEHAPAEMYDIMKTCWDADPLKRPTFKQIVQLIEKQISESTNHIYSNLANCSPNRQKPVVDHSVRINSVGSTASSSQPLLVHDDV
Chain of CYP2D6 (P10635 whole entry): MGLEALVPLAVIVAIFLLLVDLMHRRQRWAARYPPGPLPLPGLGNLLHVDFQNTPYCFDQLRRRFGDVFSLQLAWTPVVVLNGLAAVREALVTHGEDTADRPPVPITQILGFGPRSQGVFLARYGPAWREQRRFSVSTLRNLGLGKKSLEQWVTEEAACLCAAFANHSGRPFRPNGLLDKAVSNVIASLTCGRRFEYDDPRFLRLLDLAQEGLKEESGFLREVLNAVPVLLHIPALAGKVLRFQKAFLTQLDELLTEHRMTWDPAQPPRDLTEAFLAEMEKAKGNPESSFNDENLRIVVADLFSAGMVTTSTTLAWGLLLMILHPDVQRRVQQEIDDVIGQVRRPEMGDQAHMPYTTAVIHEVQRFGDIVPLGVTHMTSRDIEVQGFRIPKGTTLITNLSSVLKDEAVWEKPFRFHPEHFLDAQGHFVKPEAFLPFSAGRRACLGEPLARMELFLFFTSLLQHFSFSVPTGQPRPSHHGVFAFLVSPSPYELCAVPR
Chain of Vascular endothelial growth factor receptor 1 (P17948 whole entry): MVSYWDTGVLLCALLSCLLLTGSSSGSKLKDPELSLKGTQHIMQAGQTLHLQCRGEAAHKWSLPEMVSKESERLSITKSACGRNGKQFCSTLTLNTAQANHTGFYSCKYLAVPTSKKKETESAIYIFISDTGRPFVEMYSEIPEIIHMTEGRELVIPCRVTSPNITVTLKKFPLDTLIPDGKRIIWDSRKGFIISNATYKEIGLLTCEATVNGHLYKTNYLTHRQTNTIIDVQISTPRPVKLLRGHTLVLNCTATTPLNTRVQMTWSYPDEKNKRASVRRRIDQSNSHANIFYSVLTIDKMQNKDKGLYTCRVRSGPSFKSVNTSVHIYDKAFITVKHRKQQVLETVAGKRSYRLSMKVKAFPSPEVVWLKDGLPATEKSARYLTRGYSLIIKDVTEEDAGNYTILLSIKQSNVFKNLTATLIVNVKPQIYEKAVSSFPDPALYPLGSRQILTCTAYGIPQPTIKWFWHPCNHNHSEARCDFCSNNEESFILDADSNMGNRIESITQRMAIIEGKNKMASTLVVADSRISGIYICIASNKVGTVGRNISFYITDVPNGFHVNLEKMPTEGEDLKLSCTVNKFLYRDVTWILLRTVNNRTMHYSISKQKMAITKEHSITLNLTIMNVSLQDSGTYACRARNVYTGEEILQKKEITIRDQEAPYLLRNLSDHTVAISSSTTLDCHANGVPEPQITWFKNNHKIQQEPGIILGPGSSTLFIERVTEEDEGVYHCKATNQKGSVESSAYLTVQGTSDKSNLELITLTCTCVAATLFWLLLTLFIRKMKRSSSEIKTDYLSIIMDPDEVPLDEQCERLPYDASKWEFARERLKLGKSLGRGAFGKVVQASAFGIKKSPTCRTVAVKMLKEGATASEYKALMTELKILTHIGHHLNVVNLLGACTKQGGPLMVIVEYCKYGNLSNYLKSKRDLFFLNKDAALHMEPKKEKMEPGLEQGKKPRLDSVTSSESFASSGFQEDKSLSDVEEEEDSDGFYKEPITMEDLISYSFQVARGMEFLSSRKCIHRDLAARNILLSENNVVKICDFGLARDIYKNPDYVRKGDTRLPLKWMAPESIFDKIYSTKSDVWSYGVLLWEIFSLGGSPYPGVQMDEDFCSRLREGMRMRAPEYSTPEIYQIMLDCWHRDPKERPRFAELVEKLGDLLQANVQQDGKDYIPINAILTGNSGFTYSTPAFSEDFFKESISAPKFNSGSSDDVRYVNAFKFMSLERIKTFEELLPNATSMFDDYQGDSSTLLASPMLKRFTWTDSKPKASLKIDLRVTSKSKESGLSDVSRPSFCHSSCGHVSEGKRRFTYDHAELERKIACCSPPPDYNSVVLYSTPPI
Chain of Tyrosine-protein kinase receptor UFO (P30530 whole entry): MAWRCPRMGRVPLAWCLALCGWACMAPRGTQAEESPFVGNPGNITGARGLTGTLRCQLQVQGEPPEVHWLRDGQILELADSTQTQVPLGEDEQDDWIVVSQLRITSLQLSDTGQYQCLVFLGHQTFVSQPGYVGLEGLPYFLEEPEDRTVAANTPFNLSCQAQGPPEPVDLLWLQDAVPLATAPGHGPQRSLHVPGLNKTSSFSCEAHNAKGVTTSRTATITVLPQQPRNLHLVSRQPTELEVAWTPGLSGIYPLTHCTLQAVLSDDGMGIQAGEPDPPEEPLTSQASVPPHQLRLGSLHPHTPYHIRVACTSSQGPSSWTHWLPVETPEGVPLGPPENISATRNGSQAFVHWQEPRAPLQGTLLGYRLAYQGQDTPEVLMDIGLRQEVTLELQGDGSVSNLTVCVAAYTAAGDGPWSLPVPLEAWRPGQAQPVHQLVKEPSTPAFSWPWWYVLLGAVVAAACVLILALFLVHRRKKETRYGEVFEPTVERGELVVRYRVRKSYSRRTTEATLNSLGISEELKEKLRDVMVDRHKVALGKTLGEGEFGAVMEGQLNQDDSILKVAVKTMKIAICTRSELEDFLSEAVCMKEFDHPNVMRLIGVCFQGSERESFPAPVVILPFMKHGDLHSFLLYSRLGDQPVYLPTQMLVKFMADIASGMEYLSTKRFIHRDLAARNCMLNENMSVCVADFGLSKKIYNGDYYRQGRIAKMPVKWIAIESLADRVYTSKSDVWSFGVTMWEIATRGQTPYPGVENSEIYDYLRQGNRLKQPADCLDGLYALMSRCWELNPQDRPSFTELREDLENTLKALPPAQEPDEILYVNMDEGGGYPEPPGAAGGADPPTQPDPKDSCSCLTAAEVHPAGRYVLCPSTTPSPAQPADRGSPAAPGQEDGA
Chain of CYP2C19 (P33261 whole entry): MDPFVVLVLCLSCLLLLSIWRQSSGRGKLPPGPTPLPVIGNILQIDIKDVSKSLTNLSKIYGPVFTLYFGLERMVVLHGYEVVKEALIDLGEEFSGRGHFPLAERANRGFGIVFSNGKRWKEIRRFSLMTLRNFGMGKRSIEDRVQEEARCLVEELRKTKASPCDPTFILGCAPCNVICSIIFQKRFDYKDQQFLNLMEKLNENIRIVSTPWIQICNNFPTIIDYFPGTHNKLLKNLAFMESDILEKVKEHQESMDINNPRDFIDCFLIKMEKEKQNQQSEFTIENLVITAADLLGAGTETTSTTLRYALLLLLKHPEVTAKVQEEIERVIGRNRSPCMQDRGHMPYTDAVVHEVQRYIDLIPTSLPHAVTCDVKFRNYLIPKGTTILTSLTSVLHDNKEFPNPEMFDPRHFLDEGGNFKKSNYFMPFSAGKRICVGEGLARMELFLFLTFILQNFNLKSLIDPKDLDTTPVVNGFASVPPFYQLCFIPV
Chain of Proto-oncogene tyrosine-protein kinase Src (P12931 2-536 limits assumed): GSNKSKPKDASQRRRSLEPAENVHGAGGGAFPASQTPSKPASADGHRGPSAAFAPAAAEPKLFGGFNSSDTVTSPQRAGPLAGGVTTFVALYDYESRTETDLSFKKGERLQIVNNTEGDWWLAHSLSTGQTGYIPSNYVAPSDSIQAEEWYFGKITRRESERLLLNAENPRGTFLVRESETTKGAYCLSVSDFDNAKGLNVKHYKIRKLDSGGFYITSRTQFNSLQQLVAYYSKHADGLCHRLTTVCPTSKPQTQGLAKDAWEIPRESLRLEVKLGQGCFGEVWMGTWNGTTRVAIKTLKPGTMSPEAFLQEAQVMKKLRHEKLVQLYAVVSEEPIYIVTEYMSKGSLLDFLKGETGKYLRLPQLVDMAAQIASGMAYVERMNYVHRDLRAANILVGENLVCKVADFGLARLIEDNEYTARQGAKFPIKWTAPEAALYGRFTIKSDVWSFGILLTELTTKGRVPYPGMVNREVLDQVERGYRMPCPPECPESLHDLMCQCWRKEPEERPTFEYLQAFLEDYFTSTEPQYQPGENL

Compound: CC(c1cc2cc(-c3cnn(C)c3)cnc2cc1F)n1nnc2ncc(-c3cnn(CCO)c3)nc21 (stereo in doubt; 14)
- inhibition at 20 min, 10 µM [1]: < 50%
- IC50 [2]: 0.002 µM
- microsomal CLint at 1 µM [3]: 5 µL/min/mg
- inhibition at 20 min, 10 µM [4]: < 50%
- inhibition at 20 min, 10 µM [5]: < 50%
- inhibition at 20 min, 10 µM [6]: < 50%
- F [7]: 12.1%
- IC50 [8]: 1.07 µM
- IC50 [9]: > 30 µM
- IC50 [10]: > 30 µM
- IC50 [11]: 5.4 µM
- IC50 [12]: > 30 µM
- IC50 [13]: > 30 µM
- IC50 [14]: 17.1 µM
- IC50 [15]: > 30 µM
- Activity [16]: 79.2%
- Activity [17]: 87.9%
- Activity [18]: Non-Toxic
